From ChEMBL document CHEMBL3351244, “Structure based design of novel 6,5 heterobicyclic mitogen-activated protein kinase kinase (MEK) inhibitors leading to the discovery of imidazo[1,5-a] pyrazine G-479” (Bioorg Med Chem Lett, 2014)
≈ marks a conversion by molar mass, not a printed value.

What was measured:
Cytochrome P450 3A4 [1] = target: T1, Cytochrome P450 3A4 (Homo sapiens, UniProt P08684); assay: Inhibition of CYP3A4 (unknown origin) using testosterone substrate; type: ADME
[2] = Antiproliferative activity against human HCT116 cells assessed as inhibition of cell proliferation after 72 hrs; type: functional, cell-based; settings: HCT-116, 72 h
Outline: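 Cell proliferation measured after 72 h exposure in HCT116 and A375 cells; IC₅₀ reported.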

Cytochrome P450 2C9 = Cytochrome P450 2C9 (Homo sapiens, UniProt P11712); assay: Inhibition of CYP2C9 (unknown origin); type: ADME
Cytochrome P450 1A2 = target: T2, Cytochrome P450 1A2 (Homo sapiens, UniProt P05177); assay: Inhibition of CYP1A2 (unknown origin); type: ADME
T2 sequence (P05177 whole entry): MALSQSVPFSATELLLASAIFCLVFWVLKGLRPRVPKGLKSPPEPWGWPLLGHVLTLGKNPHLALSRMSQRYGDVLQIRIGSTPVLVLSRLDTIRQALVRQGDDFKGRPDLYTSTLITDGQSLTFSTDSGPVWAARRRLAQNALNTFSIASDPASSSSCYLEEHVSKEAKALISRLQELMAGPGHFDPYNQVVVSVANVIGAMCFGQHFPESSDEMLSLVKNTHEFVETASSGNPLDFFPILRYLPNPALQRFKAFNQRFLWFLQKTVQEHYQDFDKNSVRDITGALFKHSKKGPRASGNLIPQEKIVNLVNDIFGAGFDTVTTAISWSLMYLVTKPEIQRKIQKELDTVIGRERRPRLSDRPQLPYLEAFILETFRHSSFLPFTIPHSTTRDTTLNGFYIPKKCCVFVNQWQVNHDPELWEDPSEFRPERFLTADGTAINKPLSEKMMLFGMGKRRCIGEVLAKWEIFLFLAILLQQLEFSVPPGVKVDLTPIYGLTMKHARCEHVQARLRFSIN

Cytochrome P450 2C19 = Cytochrome P450 2C19 (Homo sapiens, UniProt P33261); assay: Inhibition of CYP2C19 (unknown origin); type: ADME
Cytochrome P450 2D6 = Cytochrome P450 2D6 (Homo sapiens, UniProt P10635); assay: Inhibition of CYP2D6 (unknown origin); type: ADME
[3] = Lipophilicity, logD of the compound at pH 7.4; type: physicochemical; settings: buffer
Cytochrome P450 3A4 [4] = target: T1, Cytochrome P450 3A4; assay: Inhibition of CYP3A4 (unknown origin) using midazolam substrate; type: ADME
[5] = (§1) Efflux ratio in MDCK cells; type: ADME, cell-based, Canis lupus familiaris; settings: dog
Outline: (§2)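 Efflux ratio derived as B–A permeability divided by A–B permeability across MDCK cell monolayers. Apparent permeabilities were measured in both directions and expressed in 10^-6 cm/s.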

[6] = Protein binding in human plasma; type: ADME, cell-free; settings: read-out: PPB (converted)
[7] = Hepatic clearance in mouse liver microsomes; type: ADME
Outline: (§3)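 Compounds incubated with liver microsomes from human, rat, mouse, dog and cynomolgus monkey to assess comparative metabolic stability; clearance expressed in mL/min/kg, with stable/moderate/labile designations assigned by set ranges.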

[8] = target: Voltage-gated inwardly rectifying potassium channel KCNH2 (Homo sapiens, UniProt Q12809); assay: Inhibition of human ERG by patch clamp assay
[9] = Hepatic clearance in human liver microsomes; type: ADME; outline: as §3
Rattus norvegicus [10] = assay: Free clearance in rat at 1 mg/kg, iv or 5 mg/kg, po; type: ADME, organism-based; settings: in vivo
[11] = (§4) Permeability from basolateral to apical side in MDCK cells; type: ADME, cell-based, Canis lupus familiaris; settings: dog, read-out: permeability
A-375 = assay: cells; settings: Homo sapiens, A-375, 72 h
[12] = Hepatic clearance in rat liver microsomes; type: ADME; outline: as §3
[13] = Oral bioavailability in rat at 5 mg/kg; type: ADME, organism-based; settings: in vivo
[14] = Protein binding in rat plasma; type: ADME, cell-free; settings: read-out: PPB (converted)
[15] = Thermodynamic solubility of the compound at pH 6.5; type: physicochemical; settings: buffer, read-out: Therm_solubility
Rattus norvegicus [16] = assay: Dose normalized AUC in rat at 5 mg/kg, po; type: ADME, organism-based; design: dose 5 mg/kg, route oral; settings: in vivo
[17] = Protein binding in mouse plasma; type: ADME, cell-free; settings: read-out: PPB (converted)
[18] = Dissociation constant, pKa of the compound by Sirius based assay; type: physicochemical
[19] = Total clearance in rat at 1 mg/kg, iv or 5 mg/kg, po; type: ADME, organism-based; settings: in vivo
[20] = (§5) Permeability from apical to basolateral side in MDCK cells; type: ADME, cell-based, Canis lupus familiaris; settings: dog, read-out: permeability
[21] = Half life in rat at 1 mg/kg, iv or 5 mg/kg, po; type: ADME, organism-based; settings: in vivo
[22] = Volume of distribution at steady state in rat at 1 mg/kg, iv or 5 mg/kg, po; type: ADME, organism-based; settings: in vivo, read-out: Vdss
[23] = Hepatic clearance in cynomolgus monkey liver microsomes; type: ADME, Macaca fascicularis; outline: as §3
Plasma [24] = assay: Drug metabolism rat plasma assessed as metabolite formation at 5 mg/kg, po; type: ADME, organism-based; design: dose 5 mg/kg, route oral; settings: in vivo
[25] = Hepatic clearance in dog liver microsomes; type: ADME, Canis lupus familiaris; outline: as §3
Plasma [26] = assay: Stability in rat plasma at 5 mg/kg, po; type: ADME, organism-based; design: dose 5 mg/kg, route oral; settings: in vivo
[27] = target: Dual specificity mitogen-activated protein kinase kinase 1 (Homo sapiens, UniProt Q02750); assay: Inhibition of MEK1 (unknown origin) by HTRF assay
MDCK [28] = assay: as §1; type: ADME, cell-based, Canis lupus familiaris; settings: dog; outline: as §2
MDCK [29] = assay: as §4; type: ADME, cell-based, Canis lupus familiaris; settings: dog
MDCK [30] = assay: as §5; type: ADME, cell-based, Canis lupus familiaris; settings: dog
[31] = AUC in rat at 1 mg/kg, iv or 5 mg/kg, po; type: ADME, organism-based; settings: plasma

Chain of Cytochrome P450 2C19 (P33261 whole entry): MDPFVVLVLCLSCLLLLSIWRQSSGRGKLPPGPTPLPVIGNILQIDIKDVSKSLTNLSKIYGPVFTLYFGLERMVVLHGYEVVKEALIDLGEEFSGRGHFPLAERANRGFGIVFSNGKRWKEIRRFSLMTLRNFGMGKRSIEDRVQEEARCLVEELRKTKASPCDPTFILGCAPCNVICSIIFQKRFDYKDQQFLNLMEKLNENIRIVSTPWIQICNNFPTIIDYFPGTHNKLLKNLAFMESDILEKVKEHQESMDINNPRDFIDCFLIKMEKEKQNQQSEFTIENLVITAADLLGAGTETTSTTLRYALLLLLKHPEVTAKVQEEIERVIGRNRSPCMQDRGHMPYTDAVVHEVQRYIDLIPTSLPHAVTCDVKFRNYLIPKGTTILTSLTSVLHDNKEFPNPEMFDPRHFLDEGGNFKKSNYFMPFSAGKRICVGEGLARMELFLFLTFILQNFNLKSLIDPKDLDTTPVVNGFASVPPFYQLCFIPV
T1 sequence (P08684 whole entry): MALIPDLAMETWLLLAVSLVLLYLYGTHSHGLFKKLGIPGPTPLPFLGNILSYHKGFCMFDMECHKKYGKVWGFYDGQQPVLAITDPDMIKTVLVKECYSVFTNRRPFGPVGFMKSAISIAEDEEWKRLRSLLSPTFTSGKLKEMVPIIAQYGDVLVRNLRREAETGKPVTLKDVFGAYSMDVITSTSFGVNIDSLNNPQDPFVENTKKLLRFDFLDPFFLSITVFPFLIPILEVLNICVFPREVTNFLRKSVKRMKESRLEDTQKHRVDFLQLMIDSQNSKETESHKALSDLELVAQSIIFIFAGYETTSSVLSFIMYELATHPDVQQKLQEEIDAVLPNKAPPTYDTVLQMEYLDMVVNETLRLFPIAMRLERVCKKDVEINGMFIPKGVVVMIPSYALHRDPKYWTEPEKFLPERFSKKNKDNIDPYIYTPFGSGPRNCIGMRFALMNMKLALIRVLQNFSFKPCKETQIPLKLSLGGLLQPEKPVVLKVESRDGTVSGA
Chain of Voltage-gated inwardly rectifying potassium channel KCNH2 (Q12809 whole entry): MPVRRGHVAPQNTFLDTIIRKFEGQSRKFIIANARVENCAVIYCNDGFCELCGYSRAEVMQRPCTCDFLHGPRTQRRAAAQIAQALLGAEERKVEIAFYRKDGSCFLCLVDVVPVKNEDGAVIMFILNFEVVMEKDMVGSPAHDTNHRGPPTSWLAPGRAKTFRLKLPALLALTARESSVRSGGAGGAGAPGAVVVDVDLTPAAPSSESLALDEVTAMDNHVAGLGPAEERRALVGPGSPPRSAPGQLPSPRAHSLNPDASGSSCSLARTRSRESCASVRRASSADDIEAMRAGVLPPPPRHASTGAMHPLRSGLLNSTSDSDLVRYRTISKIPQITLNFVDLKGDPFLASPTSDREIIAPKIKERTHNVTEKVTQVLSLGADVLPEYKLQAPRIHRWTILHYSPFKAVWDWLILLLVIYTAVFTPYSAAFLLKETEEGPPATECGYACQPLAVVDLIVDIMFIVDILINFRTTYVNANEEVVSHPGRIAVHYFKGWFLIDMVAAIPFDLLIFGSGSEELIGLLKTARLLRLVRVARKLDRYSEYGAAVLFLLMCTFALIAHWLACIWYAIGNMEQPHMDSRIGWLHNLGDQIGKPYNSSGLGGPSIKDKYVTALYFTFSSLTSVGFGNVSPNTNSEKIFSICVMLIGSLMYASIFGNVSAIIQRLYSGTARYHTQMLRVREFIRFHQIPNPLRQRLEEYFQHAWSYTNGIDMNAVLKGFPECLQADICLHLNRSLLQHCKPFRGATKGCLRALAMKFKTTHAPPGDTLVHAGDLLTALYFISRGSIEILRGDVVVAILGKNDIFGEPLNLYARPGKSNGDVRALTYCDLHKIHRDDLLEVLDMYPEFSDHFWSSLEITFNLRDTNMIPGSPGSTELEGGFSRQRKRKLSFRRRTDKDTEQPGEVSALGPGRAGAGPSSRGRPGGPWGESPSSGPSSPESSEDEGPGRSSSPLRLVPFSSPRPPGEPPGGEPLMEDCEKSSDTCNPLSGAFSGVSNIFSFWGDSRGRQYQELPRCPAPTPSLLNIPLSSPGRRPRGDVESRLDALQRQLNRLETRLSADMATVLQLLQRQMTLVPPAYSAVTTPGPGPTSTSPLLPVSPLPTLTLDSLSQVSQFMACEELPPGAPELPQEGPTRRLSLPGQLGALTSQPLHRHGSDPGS
Chain of Cytochrome P450 2D6 (P10635 whole entry): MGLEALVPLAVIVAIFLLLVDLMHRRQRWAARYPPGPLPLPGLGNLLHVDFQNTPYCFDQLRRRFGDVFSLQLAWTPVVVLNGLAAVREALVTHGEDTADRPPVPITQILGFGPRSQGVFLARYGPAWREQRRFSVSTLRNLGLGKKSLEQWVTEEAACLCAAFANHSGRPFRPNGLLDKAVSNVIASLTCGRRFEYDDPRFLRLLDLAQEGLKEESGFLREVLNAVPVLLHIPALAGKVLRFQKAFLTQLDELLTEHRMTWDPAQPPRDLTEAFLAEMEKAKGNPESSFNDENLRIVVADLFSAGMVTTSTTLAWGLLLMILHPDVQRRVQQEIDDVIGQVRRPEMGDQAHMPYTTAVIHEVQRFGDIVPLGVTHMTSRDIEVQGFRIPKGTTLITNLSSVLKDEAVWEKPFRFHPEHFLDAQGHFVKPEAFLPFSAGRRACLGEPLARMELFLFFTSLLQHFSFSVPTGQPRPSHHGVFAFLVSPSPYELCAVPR
Chain of Cytochrome P450 2C9 (P11712 whole entry): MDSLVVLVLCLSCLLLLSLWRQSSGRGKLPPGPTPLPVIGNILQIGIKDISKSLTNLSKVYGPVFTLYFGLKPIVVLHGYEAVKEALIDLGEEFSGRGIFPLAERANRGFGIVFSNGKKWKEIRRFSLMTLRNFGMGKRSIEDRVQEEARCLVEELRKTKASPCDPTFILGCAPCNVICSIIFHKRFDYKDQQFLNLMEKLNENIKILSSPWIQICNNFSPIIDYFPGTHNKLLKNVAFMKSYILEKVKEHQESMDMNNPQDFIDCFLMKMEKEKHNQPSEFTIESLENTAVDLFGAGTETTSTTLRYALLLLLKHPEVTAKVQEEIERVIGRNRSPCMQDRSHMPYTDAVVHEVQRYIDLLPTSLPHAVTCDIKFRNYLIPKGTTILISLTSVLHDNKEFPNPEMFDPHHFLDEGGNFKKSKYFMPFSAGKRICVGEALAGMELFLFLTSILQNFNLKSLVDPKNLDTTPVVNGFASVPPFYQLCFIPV
Chain of Dual specificity mitogen-activated protein kinase kinase 1 (Q02750 whole entry): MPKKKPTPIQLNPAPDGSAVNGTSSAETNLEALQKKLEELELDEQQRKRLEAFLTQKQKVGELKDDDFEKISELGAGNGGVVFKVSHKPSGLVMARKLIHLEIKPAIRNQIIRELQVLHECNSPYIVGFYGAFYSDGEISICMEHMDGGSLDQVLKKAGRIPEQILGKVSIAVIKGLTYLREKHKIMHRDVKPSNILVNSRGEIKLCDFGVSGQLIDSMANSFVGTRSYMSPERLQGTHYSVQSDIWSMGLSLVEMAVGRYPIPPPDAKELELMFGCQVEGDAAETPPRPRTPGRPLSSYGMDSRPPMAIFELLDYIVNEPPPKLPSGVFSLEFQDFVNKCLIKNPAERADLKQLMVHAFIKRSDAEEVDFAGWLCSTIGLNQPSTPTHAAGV

| IC50 (Cytochrome P450 3A4 [1]) | IC50 (Cytochrome P450 2C9) | IC50 (Cytochrome P450 1A2) | IC50 (Cytochrome P450 2C19) | IC50 (Cytochrome P450 2D6) | logD [3] | IC50 (Cytochrome P450 3A4 [4]) | fraction unbound [6] | CLhep predicted [7] | CLhep predicted [9] | CL free (Rattus norvegicus [10]) | EC50 (A-375) | CLhep predicted [12] | bioavailability [13] | fraction unbound [14] | solubility thermodynamic [15] | AUC/dose (Rattus norvegicus [16]) | fraction unbound [17] | clearance [19] | SMILES | EC50 [2] | also measured |
| --- | --- | --- | --- | --- | --- | --- | --- | --- | --- | --- | --- | --- | --- | --- | --- | --- | --- | --- | --- | --- | --- |
| 9000 nM | 1300 nM | > 10000 nM | 1800 nM | > 10000 nM | 3.1 | 9000 nM | – | – | – | – | – | – | – | – | – | – | – | – | O=C(NOCCO)c1ccc2cnsc2c1Nc1ccc(I)cc1F | 44 nM | – |
| – | – | – | – | – | 2.1 | – | 0.09 | 54 mL/min/kg | 11 mL/min/kg | 600 mL/min/kg | 8 nM | 41 mL/min/kg | 38% | 0.08 | 150 µg/mL (≈ 328 µM) | 1.48 µM·h | 0.11 | 48 mL/min/kg | O=C(NOCCO)c1ncc2cncn2c1Nc1ccc(I)cc1F | 120 nM | efflux ratio [5]: 0.7; IC50 [8]: 3300 nM; Papp B→A [11]: 14 ×10⁻⁶ cm/s; pKa [18]: 2.03; Papp A→B [20]: 19.7 ×10⁻⁶ cm/s |
| – | 1200 nM | – | – | – | – | – | – | – | – | 55 mL/min/kg | – | – | – | 0.03 | – | 41 µM·h | – | 3.3 mL/min/kg | O=C(NOCCO)c1cc(F)c2cncn2c1Nc1ccc(I)cc1F | 140 nM | half-life [21]: 3.6 h |
| – | – | – | – | – | – | – | 0.1 | 56 mL/min/kg | 10 mL/min/kg | 800 mL/min/kg | 5 nM | 44 mL/min/kg | 15% | 0.055 | 48 µg/mL (≈ 102 µM) | 0.61 µM·h | 0.09 | 44 mL/min/kg | C[C@H](O)CONC(=O)c1ncc2cncn2c1Nc1ccc(I)cc1F | 52 nM | – |
| > 10000 nM | > 10000 nM | > 10000 nM | > 10000 nM | > 10000 nM | 2.1 | > 10000 nM | 0.005 | 64 mL/min/kg | 14 mL/min/kg | 1320 mL/min/kg | 4 nM | 38 mL/min/kg | 100% | 0.01 | 41 µg/mL (≈ 89.9 µM) | 20 µM·h | 0.06 | 13.2 mL/min/kg | O=C(NOCCO)c1ccc2cncn2c1Nc1ccc(I)cc1F [GDC-0623] | 51 nM | efflux ratio [5]: 2.6; IC50 [8]: 4400 nM; Papp B→A [11]: 16.5 ×10⁻⁶ cm/s; Vd [22]: 0.5 L/kg; pKa [18]: 4.3; CLhep predicted [23]: 30 mL/min/kg; Drug metabolism (Plasma [24]): metabolite_detected; half-life [21]: 1.7 h; CLhep predicted [25]: 12 mL/min/kg; Stability (Plasma [26]): 82%; Papp A→B [20]: 6.2 ×10⁻⁶ cm/s |
| > 10000 nM | > 10000 nM | > 10000 nM | > 10000 nM | > 10000 nM | 3.1 | > 10000 nM | – | – | – | – | 25 nM | – | – | – | – | – | – | – | O=C(NOCCO)c1oc2ccncc2c1Nc1ccc(I)cc1F | 120 nM | IC50 [27]: 12 nM |
| – | – | – | – | – | – | – | 0.14 | 29 mL/min/kg | 8 mL/min/kg | 92 mL/min/kg | 7 nM | 19 mL/min/kg | 65% | 0.13 | 12 µg/mL (≈ 24.7 µM) | 9.2 µM·h | 0.13 | 12 mL/min/kg | C[C@H](CO)CONC(=O)c1ncc2cncn2c1Nc1ccc(I)cc1F | 107 nM | Ratio (MDCK [28]): 1.3; IC50 [8]: 14000 nM; permeability (MDCK [29]): 8.7 ×10⁻⁶ cm/s; permeability (MDCK [30]): 7.9 ×10⁻⁶ cm/s |
| > 10000 nM | 7300 nM | > 10000 nM | 16000 nM | > 10000 nM | 2.1 | > 10000 nM | 0.015 | 75 mL/min/kg | 15 mL/min/kg | 636 mL/min/kg | 2 nM | 40 mL/min/kg | 37% | 0.022 | 110 µg/mL (≈ 241 µM) | 37 µM·h | 0.049 | 14 mL/min/kg | O=C(NOCCO)c1ccn2cncc2c1Nc1ccc(I)cc1F | 35 nM | efflux ratio [5]: 0.7; AUC [31]: 6 µM·h; IC50 [8]: 2100 nM; Papp B→A [11]: 14 ×10⁻⁶ cm/s; Vd [22]: 0.46 L/kg; CLhep predicted [23]: 38 mL/min/kg; half-life [21]: 0.9 h; CLhep predicted [25]: 23 mL/min/kg; Papp A→B [20]: 20.4 ×10⁻⁶ cm/s |
